Data taken from ChEMBL document CHEMBL3392957, “The discovery of 1,2,3,9b-tetrahydro-5H-imidazo[2,1-a]isoindol-5-ones as a new class of respiratory syncytial virus (RSV) fusion inhibitors. Part 1” (Bioorg Med Chem Lett, 2015).
≈ marks a conversion by molar mass, not a printed value.

What was measured:
[1] = Apparent volume of distribution in Sprague-Dawley rat at 2.0 mg/kg, iv as solution in 5% glucose and 10% DMSO; details: in vivo, read-out: Vz
[2] = Cmax in Sprague-Dawley rat at 20 mg/kg, po as suspension with carboxymethylcellulose; details: in vivo
[3] = Kinetic solubility of the compound at pH 2 by nephelometry; format: physicochemical; details: buffer, read-out: Kinetic_solubility
How it was run: (§1)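 Kinetic solubility by nephelometry, at pH 2 and pH 6.5; reported as a range in μg/mL.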

[4] = Kinetic solubility of the compound at pH 6.5 by nephelometry; format: physicochemical; details: buffer, read-out: Kinetic_solubility
How it was run: as §1

[5] = system: Respiratory syncytial virus; assay: Antiviral activity against Respiratory syncytial virus A2 infected in human Hep2 cells assessed as inhibition of virus-induced cytopathicity after 5 days by MTT assay; format: functional, organism-based; details: A2, HEp-2, 120 h
How it was run: (§2)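 HEp2 cells (1.0 × 10⁴/well) infected at low moi (e.g. RSV A2 at moi 0.01) and added to serially diluted compound; 5 days at 37 °C, 5% CO₂. CPE read by MTT (1 mg/ml, 2 h, 37 °C), isopropanol, absorbance 540 nm; EC₅₀ by non-linear regression. SD given where n > 2.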

[6] = Elimination half life in Sprague-Dawley rat at 2.0 mg/kg, iv as solution in 5% glucose and 10% DMSO; details: in vivo, read-out: beta t1/2 (converted)
[7] = Total clearance in Sprague-Dawley rat at 2.0 mg/kg, iv as solution in 5% glucose and 10% DMSO; details: in vivo
[8] = system: Respiratory syncytial virus; assay: Antiviral activity against Respiratory syncytial virus A2 infected in human Hep2 cells assessed as inhibition of virus-induced cytopathicity after 5 days by MTT assay relative to alpha-1-acid glycoprotein; format: functional, HEp-2
How it was run: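 RSV A2 CPE assay in HEp2 cells (moi 0.01, 5 days, 37 °C, MTT read-out at 540 nm) run with alpha-1-acid glycoprotein at 1.5 mg/mL; result expressed as fold shift in EC₅₀ versus the assay without AAG.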

[9] = Oral bioavailability in Sprague-Dawley rat at 19 mg/kg as suspension with carboxymethylcellulose; format: ADME, organism-based; details: in vivo, 20 mg/kg, in the assay text read “20 mg/kg” for “19 mg/kg”
How it was run: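 Male Sprague-Dawley rats, n = 2, given a single oral dose. Plasma pharmacokinetics were analysed for Cmax (µM), terminal half-life (hr) and oral bioavailability F (%). The oral bioavailability estimate draws on a separate intravenous arm, also with n = 2 rats.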

[10] = system: Respiratory syncytial virus; assay: Antiviral activity against Respiratory syncytial virus B1 infected in human Hep2 cells assessed as inhibition of virus-induced cytopathicity after 5 days by MTT assay; format: functional, organism-based; details: B1, HEp-2, 120 h
How it was run: as §2

[11] = Elimination half life in Sprague-Dawley rat at 20 mg/kg, po as suspension with carboxymethylcellulose; details: in vivo, read-out: beta t1/2 (converted)
[12] = Cytotoxicity against human Hep2 cells after 5 days by MTT assay; format: cell-based, HEp-2
How it was run: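 Uninfected HEp2 cells (1.0 × 10⁴/well) with serially diluted compound, 5 days at 37 °C in 5% CO₂; viability by MTT (1 mg/ml, 2 h), isopropanol, absorbance 540 nm; CC₅₀ by non-linear regression.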

[13] = Lipophilicity, log D of the compound in octanol saturated mobile phase at pH 7.4 by chromatographic method; format: physicochemical
How it was run: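 Effective logD determined chromatographically on a SUPELCOSIL LC-ABZ column with octanol-saturated mobile phase, pH 7.4.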

[14] = system: Respiratory syncytial virus; assay: Antiviral activity against wild-type Respiratory syncytial virus A Long infected in human Hep2 cells assessed as inhibition of virus-induced cytopathicity after 5 days by MTT assay; format: functional, organism-based; details: HEp-2, 120 h
How it was run: as §2

[15] = Plasma protein binding in rat; format: ADME, cell-free; details: read-out: PPB (converted)
[16] = Apparent volume of distribution in Sprague-Dawley rat at 1.4 mg/kg, iv; format: ADME, organism-based; parameters: dose 1.4 mg/kg, route intravenous; details: in vivo, read-out: Vz
[17] = Elimination half life in Sprague-Dawley rat at 22 mg/kg, po as suspension with hydroxypropylmethylcellulose; format: ADME, organism-based; parameters: dose 22 mg/kg, route oral; details: in vivo, read-out: beta t1/2 (converted)
[18] = Elimination half life in Sprague-Dawley rat at 1.4 mg/kg, iv; format: ADME, organism-based; parameters: dose 1.4 mg/kg, route intravenous; details: in vivo, read-out: beta t1/2 (converted)
[19] = system: Respiratory syncytial virus; assay: Selectivity ratio of EC50 for Respiratory syncytial virus A Long harboring F protein D489Y mutant infected in human Hep2 cells to EC50 for wild-type Respiratory syncytial virus A Long infected in human Hep2 cells
[20] = Total clearance in Sprague-Dawley rat at 1.4 mg/kg, iv; format: ADME, organism-based; parameters: dose 1.4 mg/kg, route intravenous; details: in vivo
[21] = Cmax in Sprague-Dawley rat at 22 mg/kg, po as suspension with hydroxypropylmethylcellulose; format: ADME, organism-based; parameters: dose 22 mg/kg, route oral; details: in vivo
[22] = Oral bioavailability in Sprague-Dawley rat at 22 mg/kg as suspension with hydroxypropylmethylcellulose; format: ADME, organism-based; details: in vivo
[23] = system: Respiratory syncytial virus; assay: Selectivity ratio of EC50 for Respiratory syncytial virus A Long harboring F protein D489 mutant infected in human Hep2 cells to EC50 for wild-type Respiratory syncytial virus A Long infected in human Hep2 cells; format: functional, HEp-2
How it was run: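 CPE assay: HEp2 cells (1.0 × 10⁴/well) infected at low moi with RSV A Long, either F-protein D489Y mutant or wild type, and added to serially diluted compound. Incubated 5 days at 37 °C, 5% CO₂. MTT (1 mg/ml) added for 2 h, then isopropanol, and absorbance read at 540 nm. EC50 by non-linear regression. Ratio is mutant EC50 over wild-type EC50.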

Structure (SMILES)	solubility kinetic [3]	solubility kinetic [4]	EC50 [5]	fold change (FC) [8]	EC50 [10]	CC50 at 120 h [12]	chromatographic logD [13]	EC50 [14]	further results
O=C(c1ccc(F)cc1)N1CCN2C(=O)c3cc[n+]([O-])cc3C12c1ccc(Cl)cc1 (racemic)	50 µg/mL (≈ 118 µM)	25 µg/mL (≈ 59 µM)	250 nM	<10	910 nM	> 47000 nM	2.3	120 nM	Vd [1]: 1.3 L/kg; Cmax [2]: 23 µM; half-life [6]: 6.5 h; clearance [7]: 2.4 mL/min/kg; bioavailability [9]: 89%; half-life [11]: 5.6 h
O=C(c1ccc(F)cc1)N1CCN2C(=O)c3ccccc3C12c1ccc(Cl)cc1 (racemic)	6.3 µg/mL (≈ 15.5 µM)	6.3 µg/mL (≈ 15.5 µM)	280 nM	39	750 nM	> 20000 nM	4	260 nM	fraction unbound [15]: 0.02; Vd [16]: 2.7 L/kg; half-life [17]: 17 h; half-life [18]: 16 h; Ratio EC50 [19]: >76; clearance [20]: 2.1 mL/min/kg; Cmax [21]: 2 µM; bioavailability [22]: 15%; Ratio EC50 [23]: >76
